Results published in ChEMBL document CHEMBL3044834, “Novel protoporphyrinogen oxidase inhibitors: 3H-pyrazolo[3,4-d][1,2,3]triazin-4-one derivatives” (J Agric Food Chem, 2008).

Key:
Assay type in all cases: functional
Amaranthus retroflexus [1] = experiment: Herbicidal activity against Amaranthus retroflexus assessed as inhibition of fresh weed plant weight at 187.5 g/ha using post-emergence treatment protocol
In short: (§1)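 Test compounds made up as emulsions by dissolving in 100 µL N,N-dimethylformamide, then adding a little Tween 20 and water. For post-emergence, weed seedlings at one leaf and one stem were sprayed at the same rates as the pre-emergence test. Fresh weight was recorded 15 days after treatment and expressed as percent inhibition versus controls. All treatments were run in triplicate.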

Digitaria sanguinalis [2] = experiment: Herbicidal activity against Digitaria sanguinalis (hairy crabgrass) assessed as inhibition of fresh weed plant weight at 1500 g/ha using pre-emergence treatment protocol
Digitaria sanguinalis [3] = experiment: Herbicidal activity against Digitaria sanguinalis (hairy crabgrass) assessed as inhibition of fresh weed plant weight at 93.75 g/ha using pre-emergence treatment protocol
[4] = test system: Brassica rapa subsp. oleifera; experiment: Herbicidal activity against Brassica rapa subsp. oleifera assessed as inhibition of fresh weed plant weight at 375 g/ha using post-emergence treatment protocol; in short: as §1
[5] = test system: Brassica rapa subsp. oleifera; experiment: Herbicidal activity against Brassica rapa subsp. oleifera assessed as inhibition of fresh weed plant weight at 750 g/ha using pre-emergence treatment protocol
Amaranthus retroflexus [6] = experiment: Herbicidal activity against Amaranthus retroflexus assessed as inhibition of fresh weed plant weight at 187.5 g/ha using pre-emergence treatment protocol
[7] = test system: Brassica rapa subsp. oleifera; experiment: Herbicidal activity against Brassica rapa subsp. oleifera assessed as inhibition of fresh weed plant weight at 93.75 g/ha using pre-emergence treatment protocol
Digitaria sanguinalis [8] = experiment: Herbicidal activity against Digitaria sanguinalis (hairy crabgrass) assessed as inhibition of fresh weed plant weight at 750 g/ha using pre-emergence treatment protocol
Digitaria sanguinalis [9] = experiment: Herbicidal activity against Digitaria sanguinalis (hairy crabgrass) assessed as inhibition of fresh weed plant weight at 375 g/ha using post-emergence treatment protocol; in short: as §1
Amaranthus retroflexus [10] = experiment: Herbicidal activity against Amaranthus retroflexus assessed as inhibition of fresh weed plant weight at 1500 g/ha using pre-emergence treatment protocol
Digitaria sanguinalis [11] = experiment: Herbicidal activity against Digitaria sanguinalis (hairy crabgrass) assessed as inhibition of fresh weed plant weight at 1500 g/ha using post-emergence treatment protocol; in short: as §1
[12] = test system: Brassica rapa subsp. oleifera; experiment: Herbicidal activity against Brassica rapa subsp. oleifera assessed as inhibition of fresh weed plant weight at 1500 g/ha using pre-emergence treatment protocol
Echinochloa crus-galli [13] = experiment: Herbicidal activity against Echinochloa crus-galli (barnyard grass) assessed as inhibition of fresh weed plant weight at 1500 g/ha using pre-emergence treatment protocol
[14] = test system: Brassica rapa subsp. oleifera; experiment: Herbicidal activity against Brassica rapa subsp. oleifera assessed as inhibition of fresh weed plant weight at 187.5 g/ha using pre-emergence treatment protocol
Amaranthus retroflexus [15] = experiment: Herbicidal activity against Amaranthus retroflexus assessed as inhibition of fresh weed plant weight at 93.75 g/ha using post-emergence treatment protocol; in short: as §1
Amaranthus retroflexus [16] = experiment: Herbicidal activity against Amaranthus retroflexus assessed as inhibition of fresh weed plant weight at 375 g/ha using post-emergence treatment protocol; in short: as §1
Echinochloa crus-galli [17] = experiment: Herbicidal activity against Echinochloa crus-galli (barnyard grass) assessed as inhibition of fresh weed plant weight at 1500 g/ha using post-emergence treatment protocol; in short: as §1
Amaranthus retroflexus [18] = experiment: Herbicidal activity against Amaranthus retroflexus assessed as inhibition of fresh weed plant weight at 750 g/ha using pre-emergence treatment protocol; in short: as §1
Digitaria sanguinalis [19] = experiment: Herbicidal activity against Digitaria sanguinalis (hairy crabgrass) assessed as inhibition of fresh weed plant weight at 93.75 g/ha using post-emergence treatment protocol; in short: as §1
Echinochloa crus-galli [20] = experiment: Herbicidal activity against Echinochloa crus-galli (barnyard grass) assessed as inhibition of fresh weed plant weight at 187.5 g/ha using post-emergence treatment protocol; in short: as §1
Digitaria sanguinalis [21] = experiment: Herbicidal activity against Digitaria sanguinalis (hairy crabgrass) assessed as inhibition of fresh weed plant weight at 375 g/ha using pre-emergence treatment protocol
Digitaria sanguinalis [22] = experiment: Herbicidal activity against Digitaria sanguinalis (hairy crabgrass) assessed as inhibition of fresh weed plant weight at 750 g/ha using post-emergence treatment protocol; in short: as §1
Amaranthus retroflexus [23] = experiment: Herbicidal activity against Amaranthus retroflexus assessed as inhibition of fresh weed plant weight at 750 g/ha using post-emergence treatment protocol; in short: as §1
Echinochloa crus-galli [24] = experiment: Herbicidal activity against Echinochloa crus-galli (barnyard grass) assessed as inhibition of fresh weed plant weight at 750 g/ha using post-emergence treatment protocol; in short: as §1
[25] = test system: Brassica rapa subsp. oleifera; experiment: Herbicidal activity against Brassica rapa subsp. oleifera assessed as inhibition of fresh weed plant weight at 187.5 g/ha using post-emergence treatment protocol; in short: as §1
Amaranthus retroflexus [26] = experiment: Herbicidal activity against Amaranthus retroflexus assessed as inhibition of fresh weed plant weight at 1500 g/ha using post-emergence treatment protocol; in short: as §1
Echinochloa crus-galli [27] = experiment: Herbicidal activity against Echinochloa crus-galli (barnyard grass) assessed as inhibition of fresh weed plant weight at 93.75 g/ha using post-emergence treatment protocol; in short: as §1
Amaranthus retroflexus [28] = experiment: Herbicidal activity against Amaranthus retroflexus assessed as inhibition of fresh weed plant weight at 93.75 g/ha using pre-emergence treatment protocol
Echinochloa crus-galli [29] = experiment: Herbicidal activity against Echinochloa crus-galli (barnyard grass) assessed as inhibition of fresh weed plant weight at 375 g/ha using post-emergence treatment protocol; in short: as §1
[30] = test system: Brassica rapa subsp. oleifera; experiment: Herbicidal activity against Brassica rapa subsp. oleifera assessed as inhibition of fresh weed plant weight at 750 g/ha using post-emergence treatment protocol; in short: as §1
[31] = test system: Brassica rapa subsp. oleifera; experiment: Herbicidal activity against Brassica rapa subsp. oleifera assessed as inhibition of fresh weed plant weight at 375 g/ha using pre-emergence treatment protocol
Echinochloa crus-galli [32] = experiment: Herbicidal activity against Echinochloa crus-galli (barnyard grass) assessed as inhibition of fresh weed plant weight at 187.5 g/ha using pre-emergence treatment protocol; in short: as §1
[33] = test system: Brassica rapa subsp. oleifera; experiment: Herbicidal activity against Brassica rapa subsp. oleifera assessed as inhibition of fresh weed plant weight at 1500 g/ha using post-emergence treatment protocol; in short: as §1
Echinochloa crus-galli [34] = experiment: Herbicidal activity against Echinochloa crus-galli (barnyard grass) assessed as inhibition of fresh weed plant weight at 375 g/ha using pre-emergence treatment protocol; in short: as §1
[35] = test system: Brassica rapa subsp. oleifera; experiment: Herbicidal activity against Brassica rapa subsp. oleifera assessed as inhibition of fresh weed plant weight at 93.75 g/ha using post-emergence treatment protocol; in short: as §1
Echinochloa crus-galli [36] = experiment: Herbicidal activity against Echinochloa crus-galli (barnyard grass) assessed as inhibition of fresh weed plant weight at 750 g/ha using pre-emergence treatment protocol
Digitaria sanguinalis [37] = experiment: Herbicidal activity against Digitaria sanguinalis (hairy crabgrass) assessed as inhibition of fresh weed plant weight at 187.5 g/ha using pre-emergence treatment protocol
Echinochloa crus-galli [38] = experiment: Herbicidal activity against Echinochloa crus-galli (barnyard grass) assessed as inhibition of fresh weed plant weight at 93.75 g/ha using pre-emergence treatment protocol
Digitaria sanguinalis [39] = experiment: Herbicidal activity against Digitaria sanguinalis (hairy crabgrass) assessed as inhibition of fresh weed plant weight at 187.5 g/ha using post-emergence treatment protocol; in short: as §1
Amaranthus retroflexus [40] = experiment: Herbicidal activity against Amaranthus retroflexus assessed as inhibition of fresh weed plant weight at 375 g/ha using pre-emergence treatment protocol

Compound	inhibition at 1500 g/ha (Digitaria sanguinalis [2])	inhibition at 93.75 g/ha (Digitaria sanguinalis [3])	inhibition at 750 g/ha [5]	inhibition at 187.5 g/ha (Amaranthus retroflexus [6])	inhibition at 93.75 g/ha [7]	inhibition at 750 g/ha (Digitaria sanguinalis [8])	inhibition at 1500 g/ha (Amaranthus retroflexus [10])	inhibition at 1500 g/ha (Digitaria sanguinalis [11])	inhibition at 1500 g/ha [12]	inhibition at 1500 g/ha (Echinochloa crus-galli [13])	inhibition at 187.5 g/ha [14]	inhibition at 1500 g/ha (Echinochloa crus-galli [17])	inhibition at 750 g/ha (Amaranthus retroflexus [18])	inhibition at 375 g/ha (Digitaria sanguinalis [21])	inhibition at 1500 g/ha (Amaranthus retroflexus [26])	inhibition at 93.75 g/ha (Amaranthus retroflexus [28])	inhibition at 375 g/ha [31]	inhibition at 187.5 g/ha (Echinochloa crus-galli [32])	inhibition at 1500 g/ha [33]	inhibition at 375 g/ha (Echinochloa crus-galli [34])	other results
C#CCN1C(=O)COc2cc(F)c(-n3nnc4nn(CC=C)cc4c3=O)cc21	80.7%	6.1%	100%	100%	26%	67.4%	100%	32.7%	100%	100%	90.8%	38.7%	100%	24.5%	100%	100%	100%	13.3%	70.9%	49.1%	inhibition at 187.5 g/ha (Amaranthus retroflexus [1]): 40.5%; inhibition at 375 g/ha [4]: 38.9%; inhibition at 375 g/ha (Digitaria sanguinalis [9]): 0%; inhibition at 93.75 g/ha (Amaranthus retroflexus [15]): 30.6%; inhibition at 375 g/ha (Amaranthus retroflexus [16]): 48.8%; inhibition at 93.75 g/ha (Digitaria sanguinalis [19]): 0%; inhibition at 187.5 g/ha (Echinochloa crus-galli [20]): 14.7%; inhibition at 750 g/ha (Digitaria sanguinalis [22]): 0%; inhibition at 750 g/ha (Amaranthus retroflexus [23]): 100%; inhibition at 750 g/ha (Echinochloa crus-galli [24]): 23.6%; inhibition at 187.5 g/ha [25]: 0%; inhibition at 93.75 g/ha (Echinochloa crus-galli [27]): 12.1%; inhibition at 375 g/ha (Echinochloa crus-galli [29]): 17.6%; inhibition at 750 g/ha [30]: 50.4%; inhibition at 93.75 g/ha [35]: 0%; inhibition at 750 g/ha (Echinochloa crus-galli [36]): 95.7%; inhibition at 187.5 g/ha (Digitaria sanguinalis [37]): 16.3%; inhibition at 93.75 g/ha (Echinochloa crus-galli [38]): 3.5%; inhibition at 187.5 g/ha (Digitaria sanguinalis [39]): 0%; inhibition at 375 g/ha (Amaranthus retroflexus [40]): 100%
C=CCN1C(=O)COc2cc(F)c(-n3nnc4nn(CC=C)cc4c3=O)cc21	90%	6.1%	100%	100%	51.2%	75.5%	100%	0%	100%	100%	95.9%	30.8%	100%	40.8%	100%	100%	100%	18.2%	95.6%	27.9%	inhibition at 187.5 g/ha (Amaranthus retroflexus [1]): 45.5%; inhibition at 375 g/ha [4]: 60.8%; inhibition at 375 g/ha (Digitaria sanguinalis [9]): 0%; inhibition at 93.75 g/ha (Amaranthus retroflexus [15]): 28.9%; inhibition at 375 g/ha (Amaranthus retroflexus [16]): 83.5%; inhibition at 93.75 g/ha (Digitaria sanguinalis [19]): 0%; inhibition at 187.5 g/ha (Echinochloa crus-galli [20]): 2.8%; inhibition at 750 g/ha (Digitaria sanguinalis [22]): 0%; inhibition at 750 g/ha (Amaranthus retroflexus [23]): 100%; inhibition at 750 g/ha (Echinochloa crus-galli [24]): 18.1%; inhibition at 187.5 g/ha [25]: 12.3%; inhibition at 93.75 g/ha (Echinochloa crus-galli [27]): 0%; inhibition at 375 g/ha (Echinochloa crus-galli [29]): 17.2%; inhibition at 750 g/ha [30]: 88.5%; inhibition at 93.75 g/ha [35]: 10.2%; inhibition at 750 g/ha (Echinochloa crus-galli [36]): 89.7%; inhibition at 187.5 g/ha (Digitaria sanguinalis [37]): 16.3%; inhibition at 93.75 g/ha (Echinochloa crus-galli [38]): 8.2%; inhibition at 187.5 g/ha (Digitaria sanguinalis [39]): 0%; inhibition at 375 g/ha (Amaranthus retroflexus [40]): 100%
C#CCN1C(=O)COc2cc(F)c(-n3nnc4c(cnn4C)c3=O)cc21	100%	26.8%	97.1%	66%	47.3%	100%	100%	39.2%	98.8%	100%	77.7%	58.4%	100%	100%	71.8%	60.2%	95.6%	48.4%	45.6%	94.8%	inhibition at 750 g/ha (Echinochloa crus-galli [36]): 100%; inhibition at 187.5 g/ha (Digitaria sanguinalis [37]): 80%; inhibition at 93.75 g/ha (Echinochloa crus-galli [38]): 47.1%; inhibition at 375 g/ha (Amaranthus retroflexus [40]): 96.3%
CCCN1C(=O)COc2cc(F)c(-n3nnc4c(cnn4C)c3=O)cc21	94.1%	3.9%	79.9%	89.5%	32.2%	87.8%	100%	47.5%	100%	94.8%	38.5%	46.9%	95.3%	65.4%	54.1%	83.8%	57.1%	28.4%	20.5%	69.6%	inhibition at 750 g/ha (Echinochloa crus-galli [36]): 91.2%; inhibition at 187.5 g/ha (Digitaria sanguinalis [37]): 14.2%; inhibition at 93.75 g/ha (Echinochloa crus-galli [38]): 0%; inhibition at 375 g/ha (Amaranthus retroflexus [40]): 93.2%
